Screens from PubChem BioAssay.
The list is not random: actives were taken first. Their share in the collection is about 2.2%.
C2C12 statin – suppressors of simvastatin-induced myotoxicity in C2C12 myotubes | ATP luminescence, 48 h; scaled: DMSO 0, geranylgeraniol control 100 | rescue of ATP level, % at 7.49 µM | hit rate 0.78% among 330,000;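 active = mean ATP rescue above about 67%, or every replicate alone reaching that limit, limit read from the data, passing the limit was not always enough; inconclusive = no clear call, values can overlap the other calls; inactive = mean under the limit and some replicate under it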;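 note: myotubes were challenged with 10 µM simvastatin during compound exposure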
DENV2 CPE rescue – inhibitors of DENV2 cytopathic effect; AID 651640; hit rate 1.7% among 350,000; CPE inhibition, % at 9.99 µM; DENV2-infected cells, cytopathic effect rescue, plate reader; in the data active = CPE inhibition above about 20%, passing the limit was not always enough; inconclusive = no clear call, values can overlap the other calls; tested in BHK-21 cells
E-selectin induc – E-selectin induction on HUVECs | HUVEC E-selectin immunofluorescence imaging; normalized: neutral wells 0, TNF-alpha wells 100 | P16581 | activation, % at 7.58 µM | hit rate 0.37% among 260,000;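 active = mean E-selectin-positive cell signal at least 10% of the positive control, reached in at least 60% of replicates, without over 20% cell loss; inconclusive = no rule given, readout overlaps actives, possibly toxicity-flagged; inactive = the rest, including those meeting only one limit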
Target sequence (P16581 whole entry, looked up): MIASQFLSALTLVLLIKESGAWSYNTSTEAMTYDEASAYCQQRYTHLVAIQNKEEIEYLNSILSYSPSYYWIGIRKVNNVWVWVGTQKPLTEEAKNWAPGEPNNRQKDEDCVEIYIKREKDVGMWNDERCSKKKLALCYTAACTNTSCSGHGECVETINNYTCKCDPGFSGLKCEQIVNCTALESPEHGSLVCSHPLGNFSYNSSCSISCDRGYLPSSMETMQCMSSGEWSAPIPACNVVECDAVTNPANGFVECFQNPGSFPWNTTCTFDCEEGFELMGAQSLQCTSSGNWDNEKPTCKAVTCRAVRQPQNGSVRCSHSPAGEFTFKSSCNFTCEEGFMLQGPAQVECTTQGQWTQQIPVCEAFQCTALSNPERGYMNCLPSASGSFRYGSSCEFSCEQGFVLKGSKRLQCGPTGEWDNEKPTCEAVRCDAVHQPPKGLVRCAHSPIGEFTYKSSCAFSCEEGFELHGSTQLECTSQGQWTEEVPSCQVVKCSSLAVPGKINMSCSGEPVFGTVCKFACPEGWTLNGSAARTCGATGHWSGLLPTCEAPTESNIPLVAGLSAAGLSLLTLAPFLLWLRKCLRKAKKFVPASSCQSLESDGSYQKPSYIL
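assay system = HUVEC, human umbilical vein endothelial cells | input = 3,000 HUVEC seeded per well | medium = EGM-2 growth medium on 0.1% gelatin-coated wells | dosing = one compound dose added by pin transfer | signal = immunofluorescence imaging | read-out basis = % PE-positive cells | control set = TNF-alpha, DMSO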
Each line names hits and unclear results; the compound was inactive in the other large screens.

Cc1cc(C)nc(/N=C2\NC(=O)CC(C(=O)O)N2c2ccc(Cl)cc2)n1 (configuration not stated)	C2C12 statin 70
O=C1CC(c2ccc(O)cc2)Oc2cc(O)cc(O)c21 (configuration not stated)	E-selectin induc inconclusive
Cc1ccccc1OCC(=O)Nc1ccc(N2CCOCC2)cc1N1CCOCC1	none (no result: E-selectin induc)
CCc1cc2c(=O)[nH]c(Cc3ccc(OC)cc3)nc2s1	none (no result: C2C12 statin)
C[C@H](CO)N1C[C@H](C)[C@@H](CN(C)C(=O)c2ccc(N3CCN(C)CC3)cc2)OCc2cn(nn2)CCCC1=O	none
NC(=O)CCCn1c(C(=O)c2ccc(Cl)cc2)c2ccc([N+](=O)[O-])cc2[n+]1[O-]	none
CCC/C(=C1/c2ccccc2C(=O)N1c1ccccc1)c1ccc(O[C@@H]2CCCCO2)cc1	DENV2 CPE rescue 37
C[C@@H]1CCCCO[C@H](CN(C)C(=O)Nc2ccc(C(F)(F)F)cc2)[C@@H](C)CN([C@H](C)CO)C(=O)c2cc(NS(=O)(=O)c3cn(C)cn3)ccc2O1	none (no result: C2C12 statin)
O=S(=O)(Nc1cccc(-n2cnnn2)c1)c1ccccc1	none (no result: E-selectin induc)
CC(C(=O)Nc1ccc(C(=O)O)c(O)c1)N1C(=O)/C(=C\c2ccco2)SC1=S (configuration not stated)	C2C12 statin 125.8 (no result: DENV2 CPE rescue, E-selectin induc)
O=C(C[C@H]1CC[C@H]2[C@@H](COC[C@@H](O)CN2S(=O)(=O)c2ccc(Cl)cc2)O1)NCCN1CCCC1	E-selectin induc inconclusive
O=C(c1cccc(F)c1)N1CCCCN2[C@H](CO)[C@@H](c3ccc(-c4ccccc4)cc3)[C@@H]2C1	none (no result: C2C12 statin)
C[C@@H]1CCCCO[C@@H](CN(C)Cc2ccncc2)[C@H](C)CN([C@H](C)CO)C(=O)c2cc(NS(=O)(=O)c3ccccc3)ccc2O1	none (no result: C2C12 statin, E-selectin induc)
COc1ccc([C@H]2CC(=O)C=C(c3ccc(CNC(=O)OC(C)(C)C)cc3)C2)cc1	E-selectin induc 30
CN(C)CC(=O)N[C@H]1C=C[C@@H](CC(=O)NCc2ccc(Cl)cc2)O[C@@H]1CO	none
N#C[C@@H]1[C@@H](c2ccccc2C2=CCCCC2)[C@H](CO)N1C(=O)NC1CCCC1	DENV2 CPE rescue 73 (no result: C2C12 statin)
CC(C)OC(=O)N(C)C[C@@H]1OCc2cn(nn2)CCCC(=O)N([C@H](C)CO)C[C@@H]1C	DENV2 CPE rescue 83.5
COc1ccc(S(=O)(=O)N[C@H]2CC[C@H](CCn3cc(-c4cccc(F)c4)nn3)O[C@H]2CO)cc1	none
CCCNC(=O)Nc1ccc2c(c1)C(=O)N(C)[C@@H]1CC[C@@H](CC(=O)OC)O[C@@H]1CO2	none
COc1ccc(S(=O)(=O)Nc2ccc3c(c2)C(=O)N([C@H](C)CO)C[C@H](C)[C@H](CN(C)C(=O)Nc2ccccc2)OCCCC[C@H](C)O3)cc1	none
COc1ccc(S(=O)(=O)NCc2ccccc2)cc1	none (no result: DENV2 CPE rescue, E-selectin induc)
CNC[C@H]1Oc2ccc(NS(=O)(=O)c3cn(C)cn3)cc2C(=O)N([C@H](C)CO)C[C@@H]1C	none
C[C@H](CO)N1C[C@H](C)[C@H](CN(C)Cc2ccc(Cl)c(Cl)c2)Oc2c(NC(=O)c3ccc(-c4nccs4)cc3)cccc2C1=O	none (no result: C2C12 statin)
Cn1c(SCc2nc(-c3ccc(Cl)cc3)no2)nnc1-c1cccs1	C2C12 statin 83.8 (no result: DENV2 CPE rescue, E-selectin induc)
C[C@@H]1CN([C@H](C)CO)C(=O)c2cc(NC(=O)CCCN(C)C)ccc2O[C@@H](C)CCCCO[C@H]1CN(C)S(=O)(=O)c1ccccc1	DENV2 CPE rescue 23.0 (no result: C2C12 statin)
C[C@@H]1CN([C@H](C)CO)C(=O)Cc2cc(NC(=O)Cc3cn(C)c4ccccc34)ccc2O[C@H]1CN(C)Cc1ccc(C(F)(F)F)cc1	C2C12 statin inconclusive, DENV2 CPE rescue 33.0, E-selectin induc 152.3
CCCC(=O)N1CCN(c2nc3c(OC)ccc(Cl)c3s2)CC1	none (no result: E-selectin induc)
CCCNC(=O)N1CC2(CCN(C(=O)C3CC3)CC2)c2c([nH]c3cc(OC)ccc23)[C@@H]1CO	none (no result: C2C12 statin)
O=C(C[C@@H]1C=C[C@@H](NC(=O)Cc2ccccn2)[C@H](CO)O1)NCCCN1CCOCC1	DENV2 CPE rescue 38.1
CCOC(=O)c1[nH]c(C)c(C(=O)NCC2CCCO2)c1C (configuration not stated)	C2C12 statin 75 (no result: DENV2 CPE rescue, E-selectin induc)
